# OX1R antag-1: antagonists of human orexin 1 receptor (OX1R); OX1R-expressing cells, FRET antagonist read-out; Orexin/Hypocretin receptor type 1 (Homo sapiens), O43613; inhibition, % at 6.6 µM; 330,000 tested, 1.8% active; in the data active = inhibition mostly above about 38%, no sharp cut-off; inactive = mostly below about 40%
# Target sequence (O43613 whole entry, looked up): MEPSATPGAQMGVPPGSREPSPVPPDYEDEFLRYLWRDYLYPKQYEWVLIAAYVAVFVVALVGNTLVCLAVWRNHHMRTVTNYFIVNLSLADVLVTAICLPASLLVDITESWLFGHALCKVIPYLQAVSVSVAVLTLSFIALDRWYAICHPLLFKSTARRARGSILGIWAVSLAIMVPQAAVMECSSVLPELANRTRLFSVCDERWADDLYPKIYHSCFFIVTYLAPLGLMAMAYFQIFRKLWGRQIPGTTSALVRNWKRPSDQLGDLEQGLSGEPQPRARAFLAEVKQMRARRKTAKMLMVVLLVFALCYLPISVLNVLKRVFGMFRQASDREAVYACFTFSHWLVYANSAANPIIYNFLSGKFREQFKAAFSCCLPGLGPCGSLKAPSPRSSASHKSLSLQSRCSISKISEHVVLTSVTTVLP
# TAAR1 agonist: human TAAR1 agonists, primary screen, Fluo-8 calcium fluorescence, CHO RD-HGA16 cells; Trace amine-associated receptor 1 (Homo sapiens), Q96RJ0; vehicle wells 0%, saturating PEA agonist 100%; activation, % at 3 µM; 360,000 tested, 0.99% active;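 active = activation above the mean activation of all test compounds in the run plus 3 SD, cut at about 38% in these data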
#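 Assay system: CHO-derived RD-HGA16 cells with stable Gα16 and human TAAR1; timing: 17-24 h seeding, 75 min 37 °C dye, 30 min RT; read-out: % activation from peak over basal fluorescence ratio, DMSO-to-PEA scaled; measured by: kinetic Fluo-8 calcium fluorescence; benchmarks: low control DMSO, high control PEA (EC100); doses: 3 µM single concentration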
# CHO parental Ca: ATP-evoked calcium signal inhibitors, parental CHO, primary screen, counter-screen for OX1R antagonist project, cell-based, fluorescence, Fluo-8 calcium dye; parental CHO-K1, ATP-induced calcium, Fluo-8 fluorescence; AID 463079, 2010; 330,000 tested, 0.63% active; inhibition, % at 5.6 µM;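 active = inhibition above that plate's mean sample inhibition plus 3 SD, cut at about 26% in these data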
#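 Measured by: calcium-sensitive Fluo-8 fluorescence / Test system: CHO parental line / Controls: ATP-challenged DMSO wells low, unchallenged DMSO wells high / Measure: % inhibition / Compound: single nominal dose of 5.6 µM per compound / Replicates: single well per compound, no replicates / Reagent: ATP as calcium-mobilizing challenge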
# TAAR1 antagonist: human TAAR1 antagonists, primary screen, Fluo-8 calcium fluorescence, CHO RD-HGA16 cells; antagonist; inhibition, % at 3 µM; 360,000 tested, 1.5% active; AID 624466, 2012;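 active = inhibition above a per-plate cutoff, the mean inhibition of test compounds on that plate plus 3 SD, cut at about 49% in these data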
#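 System: CHO RD-HGA16 cells bearing hTAAR1. Reagent: EC80 β-phenethylamine stimulus. Schedule: seeding 17-24 h prior, 75-min 37 °C, 30-min RT dye loading. Signal: Fluo-8 intracellular calcium dye fluorescence, real-time kinetic reads. Read-out: % inhibition from peak post-agonist over basal fluorescence ratio. Benchmarks: vehicle wells and EC80 agonist wells. Replicates: n of 1.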
# GPR7 antag: GPR7 receptor antagonists, primary screen, cell-based, fluorescence, single concentration. GPR7-expressing cells, fluorescence antagonist assay. inhibition, % at 4.4 µM. 290,000 tested, 1.1% active; in the data active = inhibition above about 16%, passing the limit was not always enough;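 also: cells stimulated with the agonist NPW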
# OX1R antag-2: OX1R (HCRTR1) antagonists, primary screen, fluorescence, CHO/OX1R cells, Fluo-8 calcium, orexin A; inhibition, % at 5 µM; Fluo-8 calcium fluorescence; AID 434989, 2010; Orexin/Hypocretin receptor type 1 (Homo sapiens), O43613; 330,000 tested, 0.43% active;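 active = inhibition above its plate's threshold, mean inhibition of all tested compounds on the plate plus 3 SD, cut at about 37% in these data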
# Hits are given with their value; . = inactive; / = not tested or not shown. Shown are actives, neighbours in structure and some others; about 4.5% of the full set was active somewhere.
SMILES,OX1R antag-1,TAAR1 agonist,CHO parental Ca,TAAR1 antagonist,GPR7 antag,OX1R antag-2
CC(C)OCCCNC(=O)CN1C(=O)/C(=C/c2ccccc2)Sc2ccccc21,69.4,.,.,.,.,.
Cc1cccc(OCCCCc2c(C)n[nH]c2C)c1C,.,.,43,.,.,.
O=C1N=C(N2CCOCC2)S/C1=C\c1cccnc1,37,.,.,.,.,.
COC(=O)c1cc2c(c3c4ccccc4n(S(=O)(=O)c4ccc(C)cc4)c13)C(=O)N(CC(C)C)C2,/,.,/,.,/,/
CC1CCN(S(=O)(=O)c2ccc(NC(=O)CNC3CCCCC3)cc2)CC1,.,.,.,.,.,.
Cc1cc(C)c(C(=O)NC2CCCc3c2cnn3-c2cccc(C)c2C)o1 (stereo unspecified),58.8,.,.,.,.,.
CCOC(=O)c1cc2c(=O)n3ccccc3nc2n(CCCOC)c1=NC(=O)c1cccnc1,.,/,.,/,.,.
N#CCN(CC#N)C(=O)C1c2ccccc2Oc2ccccc21,.,.,.,.,.,.
COc1ccc(-c2ccc(C(=O)Nc3cccc(NS(C)(=O)=O)c3)c3occc23)c(C)c1,/,.,/,71,/,/
O=C(O)c1ccc(S(=O)(=O)/N=C2\C=C(Nc3ccccc3F)C(=O)c3ccccc32)cc1,63,.,.,.,.,.
Cc1cc(C)c(C)c(SCC(=O)Nc2oc(C)c3c(C)n[nH]c(=O)c23)c1C,.,.,.,.,/,.
CCCCCCCCCC(=O)N[C@@H]1c2cc(OC)c(OC)cc2C[C@H]1OCc1ccccc1,.,.,.,.,/,.
CCCCCCN1C=CC(=C2C(=O)c3ccccc3C2=O)C=C1,.,.,.,.,.,.
C=CCn1cnc2c(oc3ccccc32)c1=O,/,.,/,.,.,/
Cc1ccc2nc(SCC(=O)c3ccc4c(c3)OCO4)[nH]c2c1,.,.,.,.,.,.
CN(C)C(=O)N1CCN(C(=O)[C@H]2O[C@@H](n3ccc(N)nc3=O)[C@H](O)[C@@H]2O)CC1,/,.,/,.,/,/
COc1ccc(Oc2cn[nH]c2-c2ccc(O)cc2O)cc1,.,.,.,.,.,.
CC(=O)Nc1ccc(C(=O)CN2C(=O)NC3(CCOc4ccccc43)C2=O)c(F)c1 (stereo unspecified),.,.,.,.,/,.
COc1ccc(NS(=O)(=O)c2ccc(NC(=O)Cc3cccs3)cc2)cc1,.,41,.,.,.,.
CC(C)n1c(CN(C)Cc2ccccc2)nc2c1c(=O)n(C)c(=O)n2C,54,.,69,.,.,.
CCC(=O)c1ccc(OCc2ccccc2)c(OC)c1,.,.,.,.,.,.
C[C@H]1NC(=O)[C@]2(C)[C@@H](c3ccccc3)[C@H]3COc4ccccc4[C@H]3N2C1=O,/,.,/,.,/,/
Clc1ccc2c(NCc3cccs3)ncnc2c1,.,.,.,.,.,.
CN(C)c1ccc(N(C)C)c(C(O)(c2ccccc2)c2ccccc2)c1,/,.,/,.,/,/
O=C(NCc1cccnc1)/C(=C/c1ccc(-c2ccc(Cl)cc2)o1)S(=O)(=O)c1ccccc1,.,.,.,.,27,.
SMILES,OX1R antag-1,TAAR1 agonist,CHO parental Ca,TAAR1 antagonist,GPR7 antag,OX1R antag-2
O=[N+]([O-])c1cc(Oc2cccnc2)cc([N+](=O)[O-])c1,75,.,.,.,.,.
CNS(=O)(=O)c1ccc2c3c(cccc13)C(=O)N2,/,.,/,.,.,/
O=C(C=Cc1cccs1)c1ccc(Cl)s1,/,.,/,.,/,/
CCOc1ccc(C(C(=O)NCC2CCCO2)N(Cc2cccs2)C(=O)c2snc(C(N)=O)c2N)cc1 (stereo unspecified),.,.,.,54,.,.
CC1CN(S(=O)(=O)c2cccc(C(=O)N(Cc3nnc(-c4ccccc4Cl)o3)C3CC3)c2)CC(C)O1 (stereo unspecified),.,.,.,.,/,.
CSc1ccc(CN2C(=O)C(C)ON=C2c2ccccc2F)cc1 (stereo unspecified),/,.,/,.,/,/
Cc1ccc(-c2nc(NCc3cccnc3)c3ccccc3n2)cc1,.,.,.,.,.,.
Cc1ccc(/C=C/C(=O)c2ccccc2O)cc1,.,.,.,.,.,.
C(=C\c1ccccc1)/CN1CCN(C(c2cccc3ccccc23)c2nnnn2-c2ccc3c(c2)OCCO3)CC1 (stereo unspecified),/,.,/,.,/,/
O=C(NCC1CCCO1)C(c1cccs1)N(Cc1cccs1)C(=O)Cn1nnc(-c2cccs2)n1 (stereo unspecified),.,.,.,49,.,.
NC(=O)c1ccc(SCC(=O)OCC(=O)N2CCCCC2)c([N+](=O)[O-])c1,63.4,.,.,.,/,.
Cc1cc(S(=O)(=O)NCc2ccncc2)c(C)cc1Br,.,.,46,.,.,.
CCOC(=O)c1c(C)oc2c1c1c(c3ccccc32)OCN(Cc2cccnc2)C1,/,/,/,/,.,/
COc1ccc(-n2c(C)nc3c(cnn3-c3ccc(Cl)cc3)c2=O)cc1,.,.,40,.,.,.
COc1ccc(N=C2C(=O)N3CCCc4cccc2c43)cc1,66,.,.,.,.,.
COc1ccc(C2=NS(=O)(=O)N(C)C(C(=O)N3CCC(C)CC3)=C2)cc1,.,.,.,.,.,.
CCN(C)C1CN(Cc2cn(CCCOC)nn2)S(=O)(=O)C1 (stereo unspecified),/,.,/,.,/,/
CC1=C(C(=O)N2CCOCC2)CC(CC(=O)NCCc2ccccn2)C(=O)N1Cc1ccc(F)cc1 (stereo unspecified),/,.,/,.,/,/
C[C@@H]1ON(C)[C@H]2C[C@H]3c4cc(-c5ccc(F)cc5)ccc4CCN3C[C@@H]12,/,.,/,.,/,/
CCOC(=O)C1CCN(c2ncnc3c2oc2ccccc23)CC1,62,.,.,.,.,.
Cc1cccc(-c2noc(CN(C(=O)CCc3ccccc3)C(C)C)n2)c1,.,.,42,.,.,.
Cc1nc(N2CCN(S(=O)(=O)c3ccc(F)cc3)CC2)c2c(C)c(C)sc2n1,.,.,.,.,/,.
CCN1CCN(C(=O)c2ccc3c(c2)S(=O)(=O)c2ccccc2C3=O)CC1,60,.,.,.,.,.
Cc1ccc(S(=O)(=O)N2CCN(c3nc(C)nc4sc(C)c(C)c34)CC2)cc1,/,/,/,/,13.8,/
Cc1cc(C)cc(N(C(=O)Cc2cccs2)C(C(=O)NC2CCCCC2)c2ccccn2)c1 (stereo unspecified),64.9,.,.,.,.,.
COC(=O)[C@]12C[C@H](CC(=O)NCc3cccc(C(F)(F)F)c3)C(=O)N(Cc3ccccc3)C1=C[C@H](C1CCCC1)O[C@@H]2C,/,.,/,.,/,/
O=C(CCCN1C(=O)/C(=C/c2ccc3c(c2)OCO3)SC1=S)Nc1cccc(C(=O)O)c1,54,.,.,.,.,.
